# ChEMBL document CHEMBL1157065, “Synthesis and evaluation of some new substituted benzothiazepine and benzoxazepine derivatives as anticonvulsant agents” (Eur J Med Chem, 2010)
# Assays:
# Rattus norvegicus = test: Anticonvulsant activity in Charles foster rat assessed as protection against maximal electroshock-induced seizures at 30 mg/kg, ip administered 1 hr before electroshock challenge; type: functional; details: route intraperitoneal
# Method in brief: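 Charles Foster rats of either sex, 90–150 g, in groups of ten, dosed i.p. with test drug or phenytoin sodium 30 mg/kg. 1 h after dosing, shock of 150 mA delivered by convulsiometer through ear electrodes for 2 s. Presence or absence of extensor response recorded.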
# [1] = Acute toxicity in ip dosed mouse; type: organism-based; details: in vivo, read-out: ALD50
smiles,measurement,setting,value
COc1ccc(N/C=C2\C(c3ccc(O)cc3)=Nc3ccccc3OC2c2cccc(OC)c2)cc1 (configuration not stated),Activity,Rattus norvegicus,70%
same,LD50,[1],> 1000 mg/kg
Oc1ccc(C2=Nc3ccccc3OC(c3ccccc3Cl)C2)cc1 (configuration not stated),Activity,Rattus norvegicus,70%
same,LD50,[1],> 1000 mg/kg
Oc1ccc(C2=Nc3ccccc3SC(c3ccc(Cl)cc3)C2)cc1 (configuration not stated),Activity,Rattus norvegicus,70%
same,LD50,[1],> 1000 mg/kg
Oc1ccc(C2=Nc3ccccc3OC(c3ccc(Cl)cc3)C2)cc1 (configuration not stated),Activity,Rattus norvegicus,60%
same,LD50,[1],> 1000 mg/kg
Oc1ccc(C2=Nc3ccccc3OC(c3ccc(O)cc3)C2)cc1 (configuration not stated),Activity,Rattus norvegicus,70%
same,LD50,[1],> 1000 mg/kg
COc1cccc(C2Sc3ccccc3N=C(c3ccc(O)cc3)/C2=C\Nc2ccc(Cl)cc2)c1 (configuration not stated),Activity,Rattus norvegicus,40%
same,LD50,[1],> 1000 mg/kg
COc1ccc(N/C=C2\C(c3ccc(O)cc3)=Nc3ccccc3SC2c2cccc(OC)c2)cc1 (configuration not stated),Activity,Rattus norvegicus,50%
same,LD50,[1],> 1000 mg/kg
Oc1ccc(C2=Nc3ccccc3OC(c3ccccc3O)C2)cc1 (configuration not stated),Activity,Rattus norvegicus,60%
same,LD50,[1],> 1000 mg/kg
COc1cccc(C2Oc3ccccc3N=C(c3ccc(O)cc3)/C2=C\Nc2ccc(Cl)cc2)c1 (configuration not stated),Activity,Rattus norvegicus,30%
same,LD50,[1],> 1000 mg/kg
Oc1ccc(C2=Nc3ccccc3OC(c3ccccc3Cl)/C2=C/Nc2ccc(Cl)cc2)cc1 (configuration not stated),Activity,Rattus norvegicus,50%
same,LD50,[1],> 1000 mg/kg
Oc1ccc(C2=Nc3ccccc3OC(c3ccc(Cl)cc3)/C2=C/Nc2ccc(Cl)cc2)cc1 (configuration not stated),Activity,Rattus norvegicus,60%
same,LD50,[1],> 1000 mg/kg
COc1ccc(N/C=C2\C(c3ccc(O)cc3)=Nc3ccccc3OC2c2ccccc2Cl)cc1 (configuration not stated),Activity,Rattus norvegicus,60%
same,LD50,[1],> 1000 mg/kg
Oc1ccc(C2=Nc3ccccc3SC(c3ccccc3Cl)/C2=C/Nc2ccc(Cl)cc2)cc1 (configuration not stated),Activity,Rattus norvegicus,70%
same,LD50,[1],> 1000 mg/kg
Oc1ccc(C2=Nc3ccccc3SC(c3ccccc3Cl)C2)cc1 (configuration not stated),Activity,Rattus norvegicus,80%
same,LD50,[1],> 1000 mg/kg
Oc1ccc(C2=Nc3ccccc3SC(c3ccccc3O)C2)cc1 (configuration not stated),Activity,Rattus norvegicus,70%
same,LD50,[1],> 1000 mg/kg
Oc1ccc(C2=Nc3ccccc3SC(c3ccc(O)cc3)C2)cc1 (configuration not stated),Activity,Rattus norvegicus,60%
same,LD50,[1],> 1000 mg/kg
COc1cccc(C2CC(c3ccc(O)cc3)=Nc3ccccc3O2)c1 (configuration not stated),Activity,Rattus norvegicus,20%
same,LD50,[1],> 1000 mg/kg
COc1cccc(C2CC(c3ccc(O)cc3)=Nc3ccccc3S2)c1 (configuration not stated),Activity,Rattus norvegicus,30%
same,LD50,[1],> 1000 mg/kg
COc1ccc(N/C=C2\C(c3ccc(O)cc3)=Nc3ccccc3OC2c2ccc(Cl)cc2)cc1 (configuration not stated),Activity,Rattus norvegicus,50%
same,LD50,[1],> 1000 mg/kg
Oc1ccc(C2=Nc3ccccc3SC(c3ccc(Cl)cc3)/C2=C/Nc2ccc(Cl)cc2)cc1 (configuration not stated),Activity,Rattus norvegicus,70%
same,LD50,[1],> 1000 mg/kg
Oc1ccc(C2=Nc3ccccc3SC(c3ccccc3O)/C2=C/Nc2ccc(Cl)cc2)cc1 (configuration not stated),Activity,Rattus norvegicus,60%
same,LD50,[1],> 1000 mg/kg
Oc1ccc(C2=Nc3ccccc3SC(c3ccc(O)cc3)/C2=C/Nc2ccc(Cl)cc2)cc1 (configuration not stated),Activity,Rattus norvegicus,60%
same,LD50,[1],> 1000 mg/kg
COc1ccc(N/C=C2\C(c3ccc(O)cc3)=Nc3ccccc3SC2c2ccccc2Cl)cc1 (configuration not stated),Activity,Rattus norvegicus,90%
same,LD50,[1],> 1000 mg/kg
COc1ccc(N/C=C2\C(c3ccc(O)cc3)=Nc3ccccc3SC2c2ccc(Cl)cc2)cc1 (configuration not stated),Activity,Rattus norvegicus,70%
same,LD50,[1],> 2000 mg/kg
COc1ccc(N/C=C2\C(c3ccc(O)cc3)=Nc3ccccc3SC2c2ccccc2O)cc1 (configuration not stated),Activity,Rattus norvegicus,70%
same,LD50,[1],> 1000 mg/kg
COc1ccc(N/C=C2\C(c3ccc(O)cc3)=Nc3ccccc3OC2c2ccccc2O)cc1 (configuration not stated),Activity,Rattus norvegicus,60%
same,LD50,[1],> 1000 mg/kg
COc1ccc(N/C=C2\C(c3ccc(O)cc3)=Nc3ccccc3SC2c2ccc(O)cc2)cc1 (configuration not stated),Activity,Rattus norvegicus,60%
same,LD50,[1],> 1000 mg/kg
Oc1ccc(C2=Nc3ccccc3OC(c3ccccc3O)/C2=C/Nc2ccc(Cl)cc2)cc1 (configuration not stated),Activity,Rattus norvegicus,60%
same,LD50,[1],> 1000 mg/kg
Oc1ccc(C2=Nc3ccccc3OC(c3ccc(O)cc3)/C2=C/Nc2ccc(Cl)cc2)cc1 (configuration not stated),Activity,Rattus norvegicus,70%
same,LD50,[1],> 1000 mg/kg
COc1ccc(N/C=C2\C(c3ccc(O)cc3)=Nc3ccccc3OC2c2ccc(O)cc2)cc1 (configuration not stated),Activity,Rattus norvegicus,50%
same,LD50,[1],> 1000 mg/kg
O=C1N=C([O-])NC1(c1ccccc1)c1ccccc1.[Na+] [PHENYTOIN SODIUM],Activity,Rattus norvegicus,80%
CC(O)CO (configuration not stated) [PROPYLENE GLYCOL],Activity,Rattus norvegicus,0%
